Consider 20 compounds from ChEMBL document CHEMBL1132804, “Inhibitors of src tyrosine kinase: the preparation and structure-activity relationship of 4-anilino-3-cyanoquinolines and 4-anilinoquinazolines” (Bioorg Med Chem Lett, 2000).

Molecules are shown by their SMILES.

T1 sequence (P12931 2-536 limits assumed): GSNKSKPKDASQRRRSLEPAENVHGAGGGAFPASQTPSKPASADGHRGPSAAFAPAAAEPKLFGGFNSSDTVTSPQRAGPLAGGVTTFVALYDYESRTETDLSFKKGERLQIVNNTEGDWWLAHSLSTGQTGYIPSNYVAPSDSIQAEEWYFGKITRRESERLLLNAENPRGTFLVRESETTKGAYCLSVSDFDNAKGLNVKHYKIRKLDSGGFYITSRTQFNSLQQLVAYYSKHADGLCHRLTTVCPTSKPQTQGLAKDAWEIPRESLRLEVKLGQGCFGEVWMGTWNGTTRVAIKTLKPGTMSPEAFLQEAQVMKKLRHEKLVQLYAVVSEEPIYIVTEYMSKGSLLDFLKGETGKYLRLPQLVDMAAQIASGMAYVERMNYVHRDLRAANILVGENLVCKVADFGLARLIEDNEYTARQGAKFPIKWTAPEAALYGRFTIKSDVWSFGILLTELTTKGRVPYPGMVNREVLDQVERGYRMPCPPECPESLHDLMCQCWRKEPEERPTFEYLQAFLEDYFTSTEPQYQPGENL

One assay addresses T1, Proto-oncogene tyrosine-protein kinase Src (Homo sapiens, UniProt P12931). Put plainly: In vitro inhibition of c-src tyrosine kinase. The gist of the method: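 ELISA tyrosine kinase kit format. ATP was then added to start the reaction, which ran 1 h at 30 °C and was stopped with EDTA. Duplicate testing; IC50 is the average of two determinations.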
With `CCCCCCCCCCCCOc1c(OC)cc(Nc2c(C#N)cnc3cc(OC)c(OC)cc23)cc1OC`, the IC50 was found to be 180 nM.

With `COc1cc2ncnc(Nc3cc(OC)c(OC(C)C)c(OC)c3)c2cc1OC`, the IC50 was 830 nM.

`COc1cc2ncc(C#N)c(Oc3cc(OC)c(OC)c(OC)c3)c2cc1OC` registered an IC50 of 290 nM.

`CCOc1c(OC)cc(Nc2c(C#N)cnc3cc(OC)c(OC)cc23)cc1OC` displayed an IC50 of 63 nM.

With `COc1cc2c(Nc3cc(OC)c(OC)c(OC)c3)c(C#N)cnc2cc1OCCCN1CCC(O)CC1`, half-maximal inhibition (IC50) was put at 5.5 nM.

`CCCCCCCCCCCCOc1c(OC)cc(Nc2ncnc3cc(OC)c(OC)cc23)cc1OC` displayed an IC50 of 5200 nM.

In turn, `COc1cc(Nc2c(C#N)cnc3cc(OC)c(OC)cc23)cc(OC)c1` showed an IC50 of 980 nM.

Take `COc1cc2ncc(C#N)c(Nc3cc(OC)c(OC(C)C)c(OC)c3)c2cc1OC`: the IC50 worked out at 110 nM.

In turn, `COc1cc2ncc(C#N)c(Nc3cc(OC)c(OC)c(OC)c3C)c2cc1OC` had an IC50 of 470 nM.

For the compound `CCCCOc1c(OC)cc(Nc2ncnc3cc(OC)c(OC)cc23)cc1OC`, half-maximal inhibition (IC50) was put at 490 nM.

The compound `COc1ccc(Nc2c(C#N)cnc3cc(OC)c(OC)cc23)cc1OC` showed an IC50 of 950 nM.

Compound `COc1cc2ncnc(Nc3cc(OC)c(OC(C)(C)C)c(OC)c3)c2cc1OC` registered an IC50 of 2700 nM.

Take `COc1cc2nccc(Nc3cc(OC)c(OC)c(OC)c3)c2cc1OC`: inhibition was half-maximal at 200 nM (IC50).

For `COc1cc2ncc(C#N)c(Nc3cc(OC)c(OC)c(OC)c3)c2cc1OC`, it took 35 nM to reach half-maximal inhibition (IC50).

Regarding `COc1cc2ncnc(Nc3cc(OC)c(OC)c(OC)c3)c2cc1OC`, inhibition was half-maximal at 280 nM (IC50).

In turn, `COc1cc2ncc(CO)c(Nc3cc(OC)c(OC)c(OC)c3)c2cc1OC` showed an IC50 of more than 10000 nM.

`COc1cc2ncc(C#N)c(Nc3cc(OC)c(OC)c(OC)c3Br)c2cc1OC` yielded an IC50 of 170 nM.

In turn, `COc1cc2c(Nc3cc(OC)c(OC)c(OC)c3)c(C#N)cnc2cc1OCCCN1CCCCC1` yielded an IC50 of 5.3 nM.

Take `CCOC(=O)c1cnc2cc(OC)c(OC)cc2c1Nc1cc(OC)c(OC)c(OC)c1`: the concentration for half-maximal inhibition (IC50) was more than 10000 nM.

`CCOc1c(OC)cc(Nc2ncnc3cc(OC)c(OC)cc23)cc1OC`: the IC50 worked out at 340 nM.

In the next assay the target is T1, Proto-oncogene tyrosine-protein kinase Src. The experiment in a line: Inhibition of Src kinase at 1000 nM ATP. The gist of the method:
(§1)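 ATP-dependence study in the same ELISA format. Human c-Src protein (3 units/reaction) and cdc2 substrate peptide were in Tris-HCl pH 7.5 buffer with MgCl₂, EGTA and Na₃VO₄. Compound preincubation was 10 min at 30 °C. The reaction was started with ATP at four final levels (100, 500, 1000, 5000), run 1 h at 30 °C and stopped with EDTA. IC50 was determined at each ATP level.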
For `COc1cc2ncc(C#N)c(Nc3cc(OC)c(OC)c(OC)c3)c2cc1OC`, it took 190 nM to reach half-maximal inhibition (IC50).

The target is the same in a further assay. Put plainly: Inhibition of Src kinase at 100 nM ATP. The gist of the method: as §1
`COc1cc2ncc(C#N)c(Nc3cc(OC)c(OC)c(OC)c3)c2cc1OC`: the IC50 came to 34 nM.

The target is the same in another assay. Put plainly: Inhibition of Src kinase at 5000 nM ATP. The gist of the method: as §1
Compound `COc1cc2ncc(C#N)c(Nc3cc(OC)c(OC)c(OC)c3)c2cc1OC` gave an IC50 of 650 nM.

The next assay shares this target. The experiment in a line: Inhibition of Src kinase at 500 nM ATP. In a few lines: as §1
`COc1cc2ncc(C#N)c(Nc3cc(OC)c(OC)c(OC)c3)c2cc1OC` displayed an IC50 of 108 nM.

By IC50 is commonly meant the concentration needed to halve the response being measured. A high value points to lower potency.
